Reference: PMC4245176 (Journal of Chemical Information and Modeling, 2014)
Entries after “also recorded” stand apart in the source; their conditions may differ.

Key:
[1] = test system: peripheral blood mononuclear cells (PBMCs); assay: MTS cytotoxicity assay in PBMCs; type: cell-based, human; conditions: up to the highest test concentration of 100 μM
In short: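 Cytotoxicity was read by MTS addition alongside the 7-day HIV-1 infection of pooled PHA/IL-2-stimulated human PBMCs (5 × 10^4 cells/well, nine compound concentrations, triplicate wells). The maximum concentration tested was 100 μM. CC50 is the half-maximal cytotoxic concentration. TI = CC50/IC50, with IC50 taken from the RT-based antiviral readout against 89BZ167.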

HIV-1 CA Gln179Ala = HIV-1 CA Gln179Ala (Human immunodeficiency virus type 1 group M subtype B, UniProt P12493, Q311A); assay: SPR binding site analysis, mutant CA; conditions: 50 μM compound, equilibrium response normalized to theoretical Rmax
In short: (§1)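 Wild-type and Ala-mutant CA were amine-coupled to a GLH chip at 100 μg/mL in sodium acetate pH 4.5, after EDC (0.2 M)/sulfo-NHS (0.05 M) activation for 5 min at 25 °C, then capped with 1 M ethanolamine pH 8.0. Test compound was injected at 100 μL/min with a 2 min association. Rmax assumed 1:1 per surface. Responses from 12 replicate injections per surface were analysed.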

HIV-1NL4-3 CA protein = HIV-1NL4-3 CA protein (Human immunodeficiency virus type 1 group M subtype B, UniProt P12493); assay: SPR direct binding to immobilized CA
In short: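 CA was amine-coupled at 100 μg/mL in sodium acetate pH 4.5 onto an EDC/sulfo-NHS-activated GLH chip, with a nonspecific-antibody reference surface. A 10 mM DMSO stock of test compound was serially diluted 2-fold to 18.75–300 μM in PBS-T pH 7.4 with 5% DMSO. One-shot kinetics ran at 100 μL/min, 2 min association and 2 min dissociation. Buffer and reference responses were subtracted, and data were fitted to a 1:1 model.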

HIV-1 CA Ser41Ala = HIV-1 CA Ser41Ala (Human immunodeficiency virus type 1 group M subtype B, UniProt P12493, S173A); assay: SPR binding site analysis, mutant CA; conditions: 50 μM compound, equilibrium response normalized to theoretical Rmax
In short: as §1

HIV-1 CA Lys170Ala = HIV-1 CA Lys170Ala (Human immunodeficiency virus type 1 group M subtype B, UniProt P12493, K302A); assay: SPR binding site analysis, mutant CA; conditions: 50 μM compound, equilibrium response normalized to theoretical Rmax
In short: as §1

HIV-1 CA Asn139Ala = HIV-1 CA Asn139Ala (Human immunodeficiency virus type 1 group M subtype B, UniProt P12493, N271A); assay: SPR binding site analysis, mutant CA; conditions: 50 μM compound, equilibrium response normalized to theoretical Rmax
In short: as §1

HIV-1_89BZ167 = assay: PBMC-based HIV-1 replication assay; type: cell-based; conditions: HIV-1 replication in primary human PBMCs
In short: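 Fresh human PBMCs from HIV-1/HBV-seronegative donors were stimulated with 4 μg/mL PHA for 48–72 h and kept in 20 U/mL rhIL-2. Cells from ≥2 donors were pooled at 5 × 10^4 cells/well and infected with 89BZ167 (subtype B, CXCR4-tropic) at MOI ≅0.1 with nine compound concentrations (triplicate wells) for 7 days. Supernatant RT activity gave infection as % of compound-free control, from which IC50 was derived.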

HIV-1 CA Pro38Ala = HIV-1 CA Pro38Ala (Human immunodeficiency virus type 1 group M subtype B, UniProt P12493, P170A); assay: SPR binding site analysis, mutant CA; conditions: 50 μM compound, equilibrium response normalized to theoretical Rmax
In short: as §1

HIV-1 CA Arg173Ala = HIV-1 CA Arg173Ala (Human immunodeficiency virus type 1 group M subtype B, UniProt P12493, R305A); assay: SPR binding site analysis, mutant CA; conditions: 50 μM compound, equilibrium response normalized to theoretical Rmax
In short: as §1

HIV-1 CA Ile37Ala = HIV-1 CA Ile37Ala (Human immunodeficiency virus type 1 group M subtype B, UniProt P12493, I169A); assay: SPR binding site analysis, mutant CA; conditions: 50 μM compound, equilibrium response normalized to theoretical Rmax
In short: as §1

**Q.** What does the source list for `O=[N+]([O-])c1cccc(-c2nc3c4cc(I)ccc4c4ccccc4c3[nH]2)c1` [Compound 34, 5-iodo-2-(3-nitrophenyl)-1H-phenanthro[9,10-d]imidazole]?
**A.** toxicity / viability of PBMCs [1]: no toxicity; also recorded: not toxic; effect of mutation on compound binding versus wild-type CA (HIV-1 CA Gln179Ala): loss of favorable interactions; Kd (HIV-1NL4-3 CA protein): 11.8 ± 4.7 µM; effect of mutation on compound binding versus wild-type CA (HIV-1 CA Ser41Ala): loss of favorable interactions; effect of mutation on compound binding versus wild-type CA (HIV-1 CA Lys170Ala): loss of favorable interactions; also recorded: major effect; effect of mutation on compound binding versus wild-type CA (HIV-1 CA Asn139Ala): no effect; improvement in antiviral potency over I-XW-053 (compound 1) (HIV-1_89BZ167): 11 fold; effect of mutation on compound binding versus wild-type CA (HIV-1 CA Pro38Ala): increase the interaction; effect of mutation on compound binding versus wild-type CA (HIV-1 CA Arg173Ala): increase the interaction; effect of mutation on compound binding versus wild-type CA (HIV-1 CA Ile37Ala): no effect
